Measured values: the EternaBench riboswitch data

Test system: MS2 coat protein
Assay: apparent Kd, MS2 coat protein; higher = weaker binding; RNA-MaP array; FMN 200 µM where present
Outline: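 The apparent Kd is reported as the median of filtered per-cluster binding-curve fits. To get these curves, designs transcribed by stalled E. coli RNA polymerase on Illumina sequencing-chip clusters were titrated with SNAP-549-labelled MS2 coat protein from 0.7 or 1.5 nM, doubling to 3 µM. Titrations were run without and then with constant ligand in 100 mM Tris-HCl pH 7.5, 80 mM KCl, 4 mM MgCl2, BSA, DTT, yeast tRNA and Tween-20, and green signal was normalised to red-channel RNA signal and control-cluster median Fmax.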

[1] = designed as: ON switch for flavin mononucleotide, no ligand
[2] = ligand present: flavin mononucleotide, designed as: ON switch for flavin mononucleotide
[3] = designed as: OFF switch for flavin mononucleotide, no ligand
[4] = ligand present: flavin mononucleotide, designed as: OFF switch for flavin mononucleotide

| Sequence | apparent Kd [1] | apparent Kd [2] | apparent Kd [3] | apparent Kd [4] |
| --- | --- | --- | --- | --- |
| GUAACAUGAGGAUCACCCAUGUAUAGAACGCUUAAUAGAUCUGAGGAUAUACUAGAAUUUACGUAGUAGAAGGCAGUGGGUACA | 35.9 nM | 26.9 nM | – | – |
| GGCACCAUCACAGGAUAUGCUUUCUUUUGGGAAGCAGAAGGGUGUAACAUGAGGAUCACCCAUGUGGUGCCAGGGCGUGAGCCC | 175 nM | 14 nM | – | – |
| CACUUAGGCACAUGAGGAUCACCCAUGUCCCGGGAGCCGAGACAGGAUAUGUGCCUCGAAUGUGCACAGAAGGGUCUACUAUGU | 165 nM | 229 nM | – | – |
| GAUACACAUGAGGAUCACCCAUGUCGUAUGACAUGAGGAUAUGUACAGACUUCGGUCUGUACAGAAGGCAUGUGUC | 115 nM | 199 nM | – | – |
| AUUAUUAUAUUAUACAUGAGGAUCACCCAUGUUAUAAGUCAUGAGGAUAUGGUAUUGUAGUUUUUCCAGAAGGCAUUUAACUUA | 10.3 nM | 6.04 nM | – | – |
| CUCGUGUAAGGAUAUAUUGCAAUGACGAAAUUUGCCCUGAGAUAGAAGGUACAUGAGGAUCACCCAUGUGUCGG | – | – | 45.5 nM | 92.2 nM |
| UGCUGGCAAGGAUAUACUCGGGAUGCUAGUCGCGCGGUUGCACAUGAGGAUCACCCAUGUAGAAGGUGUCUGUG | – | – | 195 nM | 160 nM |
| UUGAUGUCAUCAGGAUAUAGUAUUUAAGACAUAUCUUCUUUCUUACAUGAGGAUCACCCAUGUCGCUAGAAGGGAUGAAUGAUU | – | – | 18.7 nM | 15.4 nM |
| UGAUAGGACAGAGGAUAUACGGAUAGGAUCUACUAUCCUCCUUUAAUAACAUGAGGAUCACCCAUGUAGAAGGCUGUCCUAUCU | – | – | 15.3 nM | 24.2 nM |
| UUGAUAAGGAGAGGAUAUGGACAUGAGGAUCACCCAUGUACAUGGGAAUAUUUACUGAAUUUUUACUAGAAGGCUUACAUAUUU | – | – | 15.8 nM | 12.4 nM |
| GUACUCAUGUAAGGAUAUGCAGCCGAAACGGCUGCAGAAGGUACUAUAAUACAUGAGGAUCACCCAUGUCAAAAUAAAAUAGUU | 116 nM | 35.4 nM | – | – |
| CAUAUACAUGAGGAUCACCCAUGUGAGGAUAUGCUUUAUUAUUAUUAUUAUUAUUGUUGCAGAAGGUACAUUAC | – | – | 24.2 nM | 20.6 nM |
| UUUUAAUAAGAGAAGGAGCACUUCAUGAGGAUCACCCAUGUGUUAGUAGUUAGGAUAUUUAAUAACAUGAGGAUCACCCAUGUC | 159 nM | 123 nM | – | – |
| GUGGCGACGUAGAAGGGUGACAUGAGGAUCACCCAUGUGCCGAUAUUUCUCGAGAUAUGUCGGCCACAGGAUAUACGUGCCAUC | 40.1 nM | 56 nM | – | – |
| GCUGAAAGUACAGGAUAUGAGAUAUAUGAUCACUCAGAAGGGUACCGGGACAUGAGGAUCACCCAUGUACUCUCAGCGAAAAUA | 165 nM | 553 nM | – | – |
| UCGAGUCAUGAGAAGGACUGAUGUUACAUGAGGAUCACCCAUGUCAUGGGUAGGAUAUCAUUGACACGGCCGUACCUCUCUUAC | 355 nM | 78.2 nM | – | – |
| CAGGUAGACUGAGGAUAUACAAUAAAGACCUAGUCUAUCUAGGUCUCUACAUGAGGAUCACCCAUGUAGAAGGCAGUCUGCCUG | – | – | 16 nM | 18.3 nM |
| GGAGCUCCCAUUAACAUGAGGAUCACCCAUGUCAAAAGACAUGAGGAUAUGGUACCUAAUUGGUACCAGAAGGCAUGGAGCUCC | 1180 nM | 107 nM | – | – |
| UUCAGCUUGACAGGAUAUACAUGUCAGCGAAAGCUGACUAUCUUAAUAACAUGAGGAUCACCCAUGUAGAAGGGUCGAGCUGAA | – | – | 16.4 nM | 25.6 nM |
| GGACAUUUACAGAAGGGCAAGUUAGAUCGUGGAUAACACGAUCUGACUUGCAGGAUAUGUUGAACAUGAGGAUCACCCAUGUCC | 12.9 nM | 10.8 nM | – | – |
| UGUGCGUUGAUCUUCGAUCGGAGUACAUGAGGAUCACCCAUGUAGGAUAUUCAAAGACGCAGAUAGAAGAAGGACAUCGGAUUA | – | – | 13.2 nM | 11.1 nM |
| UUACAGCAAGGAUAUACGGGCUGUGCUUUUCAUUUCUUACAACAUGAGGAUCACCCAUGUAGAAGGUGCAACAU | – | – | 32.6 nM | 73.7 nM |
| UGGACCGAGCUGUCGGUUGGCUGGCAGGAUAUGACAUGAGGAUCACCCAUGUGGGAUCUAAAUUGUCAGAAGGGCCGUUCUGGG | – | – | 212 nM | 25.4 nM |
| AAAAAACAUGAGGAUCACCCAUGUGAGGAUAUGACUUAAAUAAAGAAAGAAGAAAUAGUCAGAAGGCACAAAUA | – | – | 54.5 nM | 70.4 nM |
| AUAAAUCAUGUAGGAUAUGCGUGGCGAAGCUAUGCAGAAGGACAUGAGGAUCACCCAUGUCGUUCCGUCUGCGUACAGACGGAA | – | – | 33.8 nM | 306 nM |
| GGUGCGUUUGUGAGGAUAUGCUGGUCCUUGGAUCGGCAGAAGGCACAUGAGGAUCACCCAUGUGGUGUCGUACC | – | – | 310 nM | 29.6 nM |
| AACGUCGAAGGAUAUACAUGAGGAUCACCCAUGUGGGACCUGUAGUCUCACCCAUCGUGUAGAAGGUUGAGGCA | – | – | 32.2 nM | 29.7 nM |
| AUCAGCUCGUCAGGAUAUACGUCACUGCAUCAGCAGUGUGGUAAGAUCACAUGAGGAUCACCCAUGUAGAAGGGACGAGCUGAU | – | – | 22.9 nM | 139 nM |

| Sequence | apparent Kd [1] | apparent Kd [2] | apparent Kd [3] | apparent Kd [4] |
| --- | --- | --- | --- | --- |
| GUGCACAUUCGAGGAUAUCGGAGAGGACUCCUUCGAGAAGGCGAUUCGUGCCGUGUUAUUCUGGACAUGAGGAUCACCCAUGUG | 45 nM | 28.7 nM | – | – |
| UUGGUAUUCGUAGGAUAUCUGUCGCCACCGUGUGGAGAAGGACGAACAUGAGGAUCACCCAUGUAUCAUGGUGUGGGCUUUGUU | – | – | 504 nM | 470 nM |
| AACGGAAUGUAGAAGGGUGACAUGAGGAUCACCCAUGUUCACAUGCGUAUUAAAGUAUGUGAACCACAGGAUAUACUGUCCGUG | 56.8 nM | 130 nM | – | – |
| GGGUAGUGAGGAUAUCGUUGUUAGGAGGAGUAGGUAGGAGGCGAGAAGGCACAUGAGGAUCACCCAUGUAUGAA | – | – | 26.8 nM | 29 nM |
| AGCAUGCUAGGAUAUACGAAACAUUAGGGUUCGUCGUAUGAACAUGAGGAUCACCCAUGUAGAAGGAGCGUGCA | – | – | 18 nM | 36.2 nM |
| GUAUCGUAUGUGAGGAUAUAUUUGUCCUUGGAUUUGUAGAAGGCACAUGAGGAUCACCCAUGUCCUAGUGGUCC | – | – | 35.1 nM | 34.9 nM |
| CCUUGACAUGAGGAUCACCCAUGUUAGGAUAUAACAUUAGACACUACAGUAUGUAGUGUUAGAAGGGAUAUGGG | – | – | 22.8 nM | 28.5 nM |
| UUAUUAUGUGUAGGAUAUGCAUAUUAUUAUUAUGCAGAAGGACAUGAGGAUCACCCAUGUAUAUUGUUAUUAUAUAUUAUAUAU | – | – | 11.5 nM | 16.7 nM |
| CGUAUGUCAGGAUAUGUGUAUGCCGCUCAGGGCGAGCGGCAGCAGAAGGGACAUGAGGAUCACCCAUGUUCGGG | – | – | 62.5 nM | 127 nM |
| GUGCCUUGGGAGAAGGCAGUAUGCAAAGCAUUCUGAGGAUAUUCAUACCGGAAACGGACAUGAGGAUCACCCAUGUGGCACAAA | 1210 nM | 64.6 nM | – | – |
| CGUUAAUAUCGAGGAUAUGUCUAGACACAUGAGGAUCACCCAUGUAUGUGUAUAGAAGGCGAUAUUAACAGCAUGUUACAUGCA | 43 nM | 15.6 nM | – | – |
| AGGUCGUGAGGAUAUCGUCCCGUGAGCAGUAGUUGCGCGGGUGAGAAGGCACAUGAGGAUCACCCAUGUCAUCC | – | – | 24.9 nM | 74.4 nM |
| GUACUGUAGUGAGGAUAUACGAGAUCGAUAGAUCGGCGAUCCAUUUAUACAUGAGGAUCACCCAUGUAGAAGGCACUUCAGUAC | – | – | 5.62 nM | 56.6 nM |
| UGAGCUUGAGGAUAUACAUGAGGAUCACCCAUGUUGAGCUUGAGGAUCUUCGAGUUCGGUAGAAGGCGAGUUCG | – | – | 16 nM | 33 nM |
| CAGCGCUGUCGAGAGGAUAUGCGGUGAUGGACAUGAGGAUCACCCAUGUUAGCGACAGCAUCACGGCAGAAGGCUCUACCCGCUG | 13.2 nM | 12.8 nM | – | – |
| UUGAAGAAUUAAGGAUAUUGAAUACAUAUGUUAAACAUGAGGAUCACCCAUGUGGGUUGCGGUAUCGAGAAGGUAAAUUACUAG | 83 nM | 78.7 nM | – | – |
| UGGUACAUGGGAGGAUAUGGGAUGAUAACAUGAGGAUCACCCAUGUUAAAGAUGCCGAGAGGCAACUAGAAGGCCCAUGUACCU | 281 nM | 62.4 nM | – | – |
| CUUAAACAUGAGGAUCACCCAUGUCAGGAUAUGAUACUAUGUACUUCGGUACAUAGUAUCAGAAGGGAUAUAAA | – | – | 34.2 nM | 33.5 nM |
| CUAGCAACAUGAGGAUCACCCAUGUAGGAUAUCGCUAUUGUAAUCAUGAAACAUGAUUACAAUAGCGAGAAGGACAUAUGCUAA | – | – | 7.96 nM | 10.8 nM |
| UGAACUAUGUAGAAGGCCCACAUUAAUAUGUAGGGAGGAUAUACAUGAGGAUCACCCAUGUGAAGAGCAAGAGGAUUUAACAGA | – | – | 23.9 nM | 106 nM |
| AGCGGCGCGGGCCACCGCAAAACCAGAAGGACAUGAGGAUCACCCAUGUAACAAAACAGGGCGGUGUAGGAUAUGGCAGACCCG | – | – | 14.7 nM | 23.8 nM |
| GGGCCGCUACGCCGGCUCCACGCACAGGAUAUGCAGUUACAUGAGGAUCACCCAUGUGGCCAUGUGCAGAAGGGUGAUUCGCGA | 78.7 nM | 46.1 nM | – | – |
| CCAGCGCGUGUGAGGAUAUGCUGGUCCUUGGAUCAGCAGAAGGCACAUGAGGAUCACCCAUGUGAGUGCGUUGG | – | – | 15.7 nM | 47.2 nM |
| GCGUCAGAAUUAAUUGUGACAGACAGAAGGCAAUAGUUCAUGUCAGACAUGAGGAUCACCCAUGUUGAGGAUAUGUAUUUACAC | – | – | 6.05 nM | 6.29 nM |
| CAAUUUAGCGAGAAGGAGCGCCCGUAGGUACAUGAGGAUCACCCAUGUCCUUUGUGCUCUACGCGCUAGGAUAUCGAUAAACAG | – | – | 20.9 nM | 116 nM |
| GGAGAUACAUGAGGAUCACCCAUGUAGGAUAUCGAGUAUAUAUAUGGCGAAAGCCAUAUAUAUAUCGAGAAGGGCGUACACACC | – | – | 8.84 nM | 7.75 nM |
| AGAAUAGAAAGAUUAAUAUGAAUACAUGAGGAUCACCCAUGUAAGGAUAUCGACGUCAAUGACGUCGAGAAGGUACAUAAUAAG | – | – | 17.7 nM | 17.6 nM |
